Reference: ChEMBL document CHEMBL1135242, “Tricyclic isoxazoles are novel inhibitors of the multidrug resistance protein (MRP1)” (Bioorg Med Chem Lett, 2002)

Assays:
HeLa = assay: Competitive inhibition of [3H]LTC4 uptake by MRP1 expressing HeLa-T5 cell membranes; format: functional, Homo sapiens
[1] = Selectivity ratio of average EC50 values was calculated in HL60/ADR cell line and HL60/Vinc cell line; format: functional, HL-60
Procedure, shortened: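 Resistance reversal in MRP1-overexpressing HL60/Adr and P-gp-overexpressing HL60/Vinc cells. Modulator EC50 is the concentration-dependent enhancement of the antiproliferative response to an IC20 concentration of doxorubicin. Cell number is read by alamarBlue reduction. Ratio is the average EC50 in HL60/Vinc divided by the average EC50 in HL60/Adr.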

[2] = biological target: MRP1 (ABCC1, Homo sapiens); assay: In vitro for its inhibitory activity against MRP1-transfected HeLa-T5 cell line in the presence of doxorubicin

Molecule `COc1cc(N(C)C(=O)Cc2cccc(-n3c(=O)c4c(C)onc4c4c(Cl)cccc43)c2)cc(OC)c1OC` has an EC50 (HeLa) of 4200 nM and a Ratio [1] of 4.
`Cc1ccc(NC(=O)Cc2cccc(-n3c(=O)c4c(C)onc4c4c(Cl)cccc43)c2)cc1` gave an EC50 [2] of 3700 nM.
With `Cc1onc2c1c(=O)n(-c1cccc(CC(=O)Nc3ccc(C#N)cc3)c1)c1cccc(Cl)c21` the EC50 [2] was 4900 nM.
In the case of `COc1cc(NC(=O)Cc2cccc(-n3c(=O)c4c(C)onc4c4c(Cl)cccc43)c2)cc(OC)c1OC`, the EC50 (HeLa) is reported as 1800 nM.
`Cc1onc2c1c(=O)n(-c1cccc(CC(=O)Nc3ccc(C(F)(F)F)cc3)c1)c1cccc(Cl)c21` showed an EC50 [2] greater than 10000 nM.
For `COc1cc(NC(=O)Cc2cccc(-n3c(=O)c4c(C)onc4c4c(Cl)cccc43)c2)cc(OC)c1O`, the EC50 (HeLa) was 1700 nM, the Ratio [1] was 14 and the EC50 [2] was 1300 nM.
`Cc1onc2c1c(=O)n(-c1cccc(CC(=O)Nc3ccccc3)c1)c1cccc(Cl)c21` gave an EC50 [2] of 2300 nM.
With `COc1cc(OCCc2cccc(-n3c(=O)c4c(C)onc4c4c(Cl)cccc43)c2)cc(OC)c1OC` the EC50 (HeLa) was 4400 nM and the Ratio [1] was 14.
Molecule `COc1cc(C(=O)NCc2cccc(-n3c(=O)c4c(C)onc4c4c(Cl)cccc43)c2)cc(OC)c1OC` has an EC50 [2] of 1130 nM.
